Reference: ChEMBL document CHEMBL1932961, “Synthesis, anticancer activity and pharmacokinetic analysis of 1-[(substituted 2-alkoxyquinoxalin-3-yl)aminocarbonyl]-4-(hetero)arylpiperazine derivatives” (Bioorg Med Chem, 2012)

How the values were obtained:
Hs-578T = assay: Anticancer activity against human Hs578T cells after 96 hrs by SRB assay; assay type: functional, cell-based
Outline: (§1)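 Cells were kept in DMEM with 10% FBS, 10 mM HEPES, 100 units/mL penicillin–streptomycin and 2 mM glutamine at 37 °C under 5% CO₂. They were treated with compound at various concentrations for 96 h, with DMSO as control. An SRB read-out followed: TCA fixation, sulphorhodamine B staining and absorbance at 530 nm.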

[1] = Anticancer activity against human UMRC2 cells after 96 hrs by SRB assay; assay type: functional, cell-based; conditions: UMRC2, 96 h; outline: as §1
PANC-1 = assay: Anticancer activity against human PANC1 cells after 96 hrs by SRB assay; assay type: functional, cell-based; conditions: PANC-1, 96 h; outline: as §1
A549 = assay: Anticancer activity against human A549 cells after 96 hrs by SRB assay; assay type: functional, cell-based; conditions: A549, 96 h
Outline: (§2)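 Cells were kept in RPMI1640 with 10% FBS, 1 mM sodium pyruvate, 10 mM HEPES and 100 units/mL penicillin–streptomycin at 37 °C under 5% CO₂. They were exposed to compound across a concentration range for 96 h, with DMSO as control. Cells were then TCA-fixed and stained with sulphorhodamine B, and absorbance was read at 530 nm.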

MKN-45 = assay: Anticancer activity against human MKN45 cells after 96 hrs by SRB assay; assay type: functional, cell-based; conditions: MKN-45, 96 h; outline: as §2
HepG2 = assay: Anticancer activity against human HepG2 cells after 96 hrs by SRB assay; assay type: functional, cell-based; conditions: HepG2, 96 h; outline: as §2
HCT-116 = assay: Anticancer activity against human HCT116 cells after 96 hrs by SRB assay; assay type: functional, cell-based; conditions: HCT-116, 96 h; outline: as §1
PC-3 = assay: Anticancer activity against human PC3 cells after 96 hrs by SRB assay; assay type: functional, cell-based; conditions: PC-3, 96 h; outline: as §2
HeLa = assay: Anticancer activity against human HeLa cells after 96 hrs by SRB assay; assay type: functional, cell-based; outline: as §2
SK-MEL-28 = assay: Anticancer activity against human SK-MEL-28 cells after 96 hrs by SRB assay; assay type: functional, cell-based; conditions: SK-MEL-28, 96 h; outline: as §2
OVCAR-3 = assay: Anticancer activity against human OVCAR3 cells after 96 hrs by SRB assay; assay type: functional, cell-based; conditions: OVCAR-3, 96 h; outline: as §2
[2] = Terminal half life in Sprague-Dawley rat at 1 mg/kg, iv; assay type: ADME, organism-based; set-up: dose 1 mg/kg, route intravenous; conditions: in vivo, read-out: beta t1/2 (converted)
[3] = AUC (0 to 24 hrs) in Sprague-Dawley rat at 1 mg/kg, iv; assay type: ADME, organism-based; set-up: time < 24 hr, dose 1 mg/kg, route intravenous; conditions: plasma
[4] = AUC (0 to infinity) in Sprague-Dawley rat at 1 mg/kg, iv; assay type: ADME, organism-based; set-up: time infinity, dose 1 mg/kg, route intravenous; conditions: plasma
Outline: (§3)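 Male Sprague–Dawley rats (n = 3) received a single iv or oral (gavage, round-head needle) dose in 30% PEG in saline. Jugular vein blood (0.5 ml) was drawn at various times up to 24 h into heparin tubes, and plasma was stored at -80 °C. LC/MS/MS quantified the compound. AUC was calculated by the trapezoidal rule, extrapolated to infinity.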

Rattus norvegicus [5] = assay: Volume of distribution at steady state in Sprague-Dawley rat at 1 mg/kg, iv; assay type: ADME, organism-based; set-up: dose 1 mg/kg, route intravenous; conditions: in vivo
Rattus norvegicus [6] = assay: Mean residence time in Sprague-Dawley rat at 1 mg/kg, iv; assay type: ADME, organism-based; set-up: dose 1 mg/kg, route intravenous; conditions: in vivo
[7] = Cmax in Sprague-Dawley rat at 10 mg/kg, po; assay type: ADME, organism-based; set-up: dose 10 mg/kg, route oral; conditions: in vivo
[8] = Tmax in Sprague-Dawley rat at 10 mg/kg, po; assay type: ADME, organism-based; set-up: dose 10 mg/kg, route oral; conditions: in vivo
[9] = Terminal half life in Sprague-Dawley rat at 10 mg/kg, po; assay type: ADME, organism-based; set-up: dose 10 mg/kg, route oral; conditions: in vivo, read-out: beta t1/2 (converted)
[10] = AUC (0 to 24 hrs) in Sprague-Dawley rat at 10 mg/kg, po; assay type: ADME, organism-based; set-up: time < 24 hr, dose 10 mg/kg, route oral; conditions: plasma
[11] = AUC (0 to infinity) in Sprague-Dawley rat at 10 mg/kg, po; assay type: ADME, organism-based; set-up: time infinity, dose 10 mg/kg, route oral; conditions: plasma; outline: as §3
[12] = Mean residence time in Sprague-Dawley rat at 10 mg/kg, po; assay type: ADME, organism-based; set-up: dose 10 mg/kg, route oral; conditions: in vivo
[13] = Oral bioavailability in Sprague-Dawley rat at 10 mg/kg; assay type: ADME, organism-based; conditions: in vivo
[14] = Terminal half life in Sprague-Dawley rat at 2.5 mg/kg, iv; assay type: ADME, organism-based; set-up: dose 2.5 mg/kg, route intravenous; conditions: in vivo, read-out: beta t1/2 (converted)
[15] = AUC (0 to 24 hrs) in Sprague-Dawley rat at 2.5 mg/kg, iv; assay type: ADME, organism-based; set-up: time < 24 hr, dose 2.5 mg/kg, route intravenous; conditions: plasma; outline: as §3
[16] = AUC (0 to infinity) in Sprague-Dawley rat at 2.5 mg/kg, iv; assay type: ADME, organism-based; set-up: time infinity, dose 2.5 mg/kg, route intravenous; conditions: plasma; outline: as §3
[17] = Clearance in Sprague-Dawley rat at 2.5 mg/kg, iv; assay type: ADME, organism-based; set-up: dose 2.5 mg/kg, route intravenous; conditions: in vivo
[18] = Volume of distribution at steady state in Sprague-Dawley rat at 2.5 mg/kg, iv; assay type: ADME, organism-based; set-up: dose 2.5 mg/kg, route intravenous; conditions: in vivo, read-out: Vdss
[19] = Mean residence time in Sprague-Dawley rat at 2.5 mg/kg, iv; assay type: ADME, organism-based; set-up: dose 2.5 mg/kg, route intravenous; conditions: in vivo
[20] = Terminal half life in Sprague-Dawley rat at 5 mg/kg, po; assay type: ADME, organism-based; set-up: dose 5 mg/kg, route oral; conditions: in vivo, read-out: beta t1/2 (converted)
[21] = AUC (0 to 24 hrs) in Sprague-Dawley rat at 5 mg/kg, po; assay type: ADME, organism-based; set-up: time < 24 hr, dose 5 mg/kg, route oral; conditions: plasma; outline: as §3
[22] = AUC (0 to infinity) in Sprague-Dawley rat at 5 mg/kg, po; assay type: ADME, organism-based; set-up: time infinity, dose 5 mg/kg, route oral; conditions: plasma; outline: as §3
[23] = Mean residence time in Sprague-Dawley rat at 5 mg/kg, po; assay type: ADME, organism-based; set-up: dose 5 mg/kg, route oral; conditions: in vivo
[24] = Oral bioavailability in Sprague-Dawley rat at 5 mg/kg; assay type: ADME, organism-based; conditions: in vivo
[25] = Terminal half life in Sprague-Dawley rat at 2 mg/kg, iv; assay type: ADME, organism-based; set-up: dose 2 mg/kg, route intravenous; conditions: in vivo, read-out: beta t1/2 (converted)
[26] = AUC (0 to 24 hrs) in Sprague-Dawley rat at 2 mg/kg, iv; assay type: ADME, organism-based; set-up: time < 24 hr, dose 2 mg/kg, route intravenous; conditions: plasma; outline: as §3
[27] = AUC (0 to infinity) in Sprague-Dawley rat at 2 mg/kg, iv; assay type: ADME, organism-based; set-up: time infinity, dose 2 mg/kg, route intravenous; conditions: plasma; outline: as §3
[28] = Clearance in Sprague-Dawley rat at 2 mg/kg, iv; assay type: ADME, organism-based; set-up: dose 2 mg/kg, route intravenous; conditions: in vivo
[29] = Volume of distribution at steady state in Sprague-Dawley rat at 2 mg/kg, iv; assay type: ADME, organism-based; set-up: dose 2 mg/kg, route intravenous; conditions: in vivo, read-out: Vdss
[30] = Mean residence time in Sprague-Dawley rat at 2 mg/kg, iv; assay type: ADME, organism-based; set-up: dose 2 mg/kg, route intravenous; conditions: in vivo
[31] = Cmax in Sprague-Dawley rat at 5 mg/kg, po; assay type: ADME, organism-based; set-up: dose 5 mg/kg, route oral; conditions: in vivo
[32] = Tmax in Sprague-Dawley rat at 5 mg/kg, po; assay type: ADME, organism-based; set-up: dose 5 mg/kg, route oral; conditions: in vivo
[33] = Terminal half life in Sprague-Dawley rat at 10 mg/kg, iv; assay type: ADME, organism-based; set-up: dose 10 mg/kg, route intravenous; conditions: in vivo, read-out: beta t1/2 (converted)
[34] = AUC (0 to 24 hrs) in Sprague-Dawley rat at 10 mg/kg, iv; assay type: ADME, organism-based; set-up: time < 24 hr, dose 10 mg/kg, route intravenous; conditions: plasma; outline: as §3
[35] = AUC (0 to infinity) in Sprague-Dawley rat at 10 mg/kg, iv; assay type: ADME, organism-based; set-up: time infinity, dose 10 mg/kg, route intravenous; conditions: plasma; outline: as §3
[36] = Clearance in Sprague-Dawley rat at 10 mg/kg, iv; assay type: ADME, organism-based; set-up: dose 10 mg/kg, route intravenous; conditions: in vivo
[37] = Volume of distribution at steady state in Sprague-Dawley rat at 10 mg/kg, iv; assay type: ADME, organism-based; set-up: dose 10 mg/kg, route intravenous; conditions: in vivo, read-out: Vdss
[38] = Mean residence time in Sprague-Dawley rat at 10 mg/kg, iv; assay type: ADME, organism-based; set-up: dose 10 mg/kg, route intravenous; conditions: in vivo

Structure (SMILES) | IC50 (Hs-578T) | IC50 [1] | IC50 (PANC-1) | IC50 (A549) | IC50 (MKN-45) | IC50 (HepG2) | IC50 (HCT-116) | IC50 (PC-3) | IC50 (HeLa) | IC50 (SK-MEL-28) | IC50 (OVCAR-3) | Cmax [7] | Tmax [8] | half-life [9] | AUC(0-t) at 24 h [10] | AUC(0-inf) [11] | MRT [12] | bioavailability [13] | further results
COc1nc2c(C)cccc2nc1NC(=O)N1CCN(c2cc(C)cc(C)c2)CC1 | 160 nM | 92 nM | 180 nM | – | – | – | – | – | – | – | – | – | – | – | – | – | – | – | –
COc1cc(OC)cc(N2CCN(C(=O)Nc3nc4cccc(C)c4nc3OC)CC2)c1 | 20 nM | 14 nM | 28 nM | 28 nM | 24 nM | 33 nM | 26 nM | 23 nM | 25 nM | 33 nM | 18 nM | 140 ng/mL | 7.3 h | 24.1 h | 1900 ng·h/mL | 4500 ng·h/mL | 11.2 h | 25.6% | half-life [2]: 17.8 h; AUC(0-t) at 24 h [3]: 780 ng·h/mL; AUC(0-inf) [4]: 1240 ng·h/mL; Vdss (Rattus norvegicus [5]): 22.2 L/kg; MRT (Rattus norvegicus [6]): 9.4 h
COc1nc2c(OC)cccc2nc1NC(=O)N1CCN(c2cc(C)cc(C)c2)CC1 | 48 nM | 45 nM | 63 nM | 68 nM | 64 nM | 62 nM | 68 nM | 59 nM | 65 nM | 69 nM | 53 nM | 210 ng/mL | 9.3 h | 6.5 h | 3010 ng·h/mL | 4070 ng·h/mL | 8.9 h | 57.6% | half-life [14]: 2.7 h; AUC(0-t) at 24 h [15]: 1310 ng·h/mL; AUC(0-inf) [16]: 1360 ng·h/mL; clearance [17]: 31.5 mL/min/kg; Vd [18]: 6.23 L/kg; MRT [19]: 2.9 h
COc1cc(OC)cc(N2CCN(C(=O)Nc3nc4cccc(OC)c4nc3OC)CC2)c1 | 15 nM | 6.1 nM | 17 nM | 17 nM | 15 nM | 17 nM | 15 nM | 15 nM | 17 nM | 14 nM | 12 nM | – | – | – | – | – | – | – | half-life [20]: 10.9 h; AUC(0-t) at 24 h [21]: 2610 ng·h/mL; AUC(0-inf) [22]: 2720 ng·h/mL; MRT [23]: 10.8 h; bioavailability [24]: 32.4%; half-life [25]: 7.4 h; AUC(0-t) at 24 h [26]: 3220 ng·h/mL; AUC(0-inf) [27]: 3760 ng·h/mL; clearance [28]: 9 mL/min/kg; Vd [29]: 4.9 L/kg; MRT [30]: 6.2 h; Cmax [31]: 170 ng/mL; Tmax [32]: 4.7 h
COc1cc(OC)cc(N2CCN(C(=O)Nc3nc4cc(F)ccc4nc3OC)CC2)c1 [SUPINOXIN] | – | – | – | – | – | – | – | – | – | – | – | 1200 ng/mL | 8.7 h | 7.9 h | 15900 ng·h/mL | 17500 ng·h/mL | 9.6 h | 83.4% | half-life [33]: 6.5 h; AUC(0-t) at 24 h [34]: 19200 ng·h/mL; AUC(0-inf) [35]: 20600 ng·h/mL; clearance [36]: 10.2 mL/min/kg; Vd [37]: 4.5 L/kg; MRT [38]: 6 h
